Screening data from PubChem.
Rows were chosen to be rich in hits. Some 2.6% of all compounds tested hit in one or more screens of this group.
V1R ag counter: activates human V1a receptor in oxytocin agonist counter-screen | 0.25% of 320,000 active | AID 2797 | P37288 | CHO-V1R cells, Fluo-8 calcium fluorescence, agonist mode; 0% DMSO, 100% 3 nM vasopressin | activation, % at 3 µM;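 active = activation above the mean activation of all tested compounds plus 3 SD, per screening run, cut at about 20% in these data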;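 note: signal is peak over basal fluorescence ratio across a 100 second FLIPR read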
OX1R antag-1: blocks the human orexin 1 receptor | O43613 | OX1R-expressing cells, FRET antagonist read-out | inhibition, % at 6.6 µM | 1.8% of 330,000 active | AID 485270; in the data active = inhibition mostly above about 38%, no sharp cut-off; inactive = mostly below about 40%
OXTR ag: human OXTR agonism | CHO-OTR cells, Fluo-8 calcium fluorescence; normalized: DMSO 0%, oxytocin 100% | activation, % at 3 µM | 0.32% of 320,000 active | AID 2435;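 active = activation above the mean of all tested compounds plus 3 SD, cutoff set per screening run, cut at about 20% in these data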;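 note: peak over basal fluorescence ratio from a 100 s FLIPR kinetic read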
Target sequence (P30559 whole entry, looked up): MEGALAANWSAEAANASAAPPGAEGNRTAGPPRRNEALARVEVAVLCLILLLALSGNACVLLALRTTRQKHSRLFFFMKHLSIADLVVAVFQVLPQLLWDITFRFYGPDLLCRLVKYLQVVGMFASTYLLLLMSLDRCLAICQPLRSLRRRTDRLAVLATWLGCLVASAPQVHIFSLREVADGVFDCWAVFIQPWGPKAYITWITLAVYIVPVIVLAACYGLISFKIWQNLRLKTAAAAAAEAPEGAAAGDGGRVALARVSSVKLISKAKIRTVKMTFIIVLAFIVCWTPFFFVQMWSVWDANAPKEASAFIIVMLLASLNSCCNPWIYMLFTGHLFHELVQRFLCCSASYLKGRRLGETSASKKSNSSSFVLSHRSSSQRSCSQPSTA
OX1R antag-2: blocks the human orexin 1 receptor | 0.43% of 330,000 active | O43613 | inhibition, % at 5 µM | AID 434989 | CHO/OX1R cells, Fluo-8 calcium fluorescence, orexin A;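 active = inhibition above its plate's threshold, mean inhibition of all tested compounds on the plate plus 3 SD, cut at about 37% in these data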
CHO parental Ca: counter-screen for OX1R antagonists: effect in parental CHO cells | parental CHO-K1, ATP-induced calcium, Fluo-8 fluorescence | inhibition, % at 5.6 µM | 0.63% of 330,000 active;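 active = inhibition above that plate's mean sample inhibition plus 3 SD, cut at about 26% in these data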
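Test system: untransfected parental CHO cell line; also added: ATP stimulus; dosing: 5.6 µM, single dose; signal: calcium-sensitive Fluo-8 fluorescence; measure: percent inhibition of ATP-evoked calcium rise, normalized to controls; benchmarks: low control ATP plus DMSO, high control DMSO only; replication: one well per compound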
OXTR potentiate: potentiators of human oxytocin receptor; P30559; CHO-OTR cells, Fluo-8 calcium fluorescence, potentiator mode; 0% = oxytocin EC15, 100% = EC100; activation, % at 3 µM; 0.061% of 320,000 active;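 active = activation above that plate's cutoff, the mean activation of tested compounds plus 3 SD, cut at about 6.6% in these data, passing the limit was not always enough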
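Replication – single well per compound, singlicate · Assay system – CHO cell line stably expressing human OTR · Timing – 6 min pre-incubation, 100 s read · Measure – normalized max/min fluorescence ratio, % activation · Doses – 3.0 µM, one dose · Detection – Fluo-8 calcium dye fluorescence · Probe or stimulus – oxytocin near EC15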
Numbers stand for hits; 0 = inactive; - = no result shown.

SMILES	V1R ag counter	OX1R antag-1	OXTR ag	OX1R antag-2	CHO parental Ca	OXTR potentiate
Cc1ccc(S(=O)(=O)NC2=C(N3CCN(c4ccccc4F)CC3)C(=O)c3ccccc3C2=O)cc1	0	0	0	0	0	0
Cc1cccc(S(=O)(=O)Nc2nc3ccccc3nc2OC(C)C)c1	0	0	0	0	0	0
O=[N+]([O-])c1cc(Br)c(Nc2ccccc2)c([N+](=O)[O-])c1	0	49.7	0	0	0	0
COc1ccc(OC)c(NC(=O)C2CCCN(S(=O)(=O)c3cccc4cccnc34)C2)c1 (stereo not given)	0	74	0	0	0	0
CN(CC(=O)Nc1nc2ccccc2s1)S(=O)(=O)c1ccc(Cl)cc1	0	0	0	0	0	0
Cc1ccc(C)c(C(=O)N(Cc2nc(-c3ccc(Cl)cc3)no2)C(C)C)c1	0	0	0	0	36	0
Cc1cc(C)n2nc(C(=O)OCC(=O)N3CC(C)CC(C)C3)nc2n1 (stereo not given)	0	0	0	0	0	0
O=C1c2ccccc2C(=O)C1c1ccc2ccccc2n1	0	50.9	0	0	0	0
CCn1c(Cn2nnc(-c3ccccc3)n2)nnc1SCC(=O)Nc1cccc(C(C)=O)c1	0	56	0	0	0	0
CCN(CC)c1ccc(-c2sc(Nc3ccccc3)n[n+]2-c2ccc(F)cc2)cc1	0	0	0	0	0	0
Cc1[nH]n(-c2ccccc2)c(=O)c1/C=N/NC(=O)c1ccc(O)cc1O	0	37	0	0	0	0
Cc1cccc(N2CCN(C(=O)CCS(=O)(=O)c3ccc4c(c3)NC(=O)CO4)CC2)c1C	0	0	0	0	0	0
Cn1c(SCC(=O)N2CCOCC2)nnc1-c1ccncc1	0	0	0	0	0	0
NC(=O)c1cc[n+](Cc2ccc([N+](=O)[O-])cc2)cc1	0	0	0	0	0	0
CCCCCc1cc(O)c2c(C)cc(=O)oc2c1	0	43	0	0	0	0
Cc1ccc(-c2csc(NC(=O)c3c(C)noc3C)n2)cc1C	0	32.2	0	0	0	0
CCc1ccc(/C=N\NC(=O)c2ccc(Br)o2)s1	0	0	0	0	0	0
CC1(C)CC(=O)C=C(Nc2ccc([N+](=O)[O-])cc2)C1	0	29	0	0	0	0
O=c1[nH]c(/C=C/c2ccccc2OC(F)F)nc2c1cnn2-c1ccccc1	0	0	0	0	0	0
Cc1ccc(CNC(=O)C(NS(=O)(=O)c2cccc3nsnc23)C(C)C)cc1 (stereo not given)	0	0	0	0	0	0
COc1ccc(S(=O)(=O)N2CCN(c3ncccn3)CC2)cc1OC	0	0	0	0	0	0
COc1ccc(CNC[C@@H](CCCCN(C)Cc2ccc(OC)cc2)N2C[C@H](c3ccccc3)N(CCc3ccc(Cl)c(Cl)c3)C(=O)C2=O)cc1	58	0	29	0	0	0
COc1cccc(Oc2nc(-c3ccncc3)nc3ccccc23)c1	0	0	0	0	0	0
CCn1c(CNC(=O)c2cccc(C)c2)nnc1SCC(=O)Nc1nnc(C)s1	0	0	0	0	0	0
COc1ccccc1CCNC(=O)C(=O)NCC1OCCCN1S(=O)(=O)c1cc(C)ccc1C (stereo not given)	0	66	0	0	0	0
SMILES	V1R ag counter	OX1R antag-1	OXTR ag	OX1R antag-2	CHO parental Ca	OXTR potentiate
COc1ccc2nc(NC(=O)Nc3cccc4ccccc34)sc2c1	0	42	0	0	0	0
CC(=O)Oc1ccc(C(=O)Nc2cccc(C(=O)c3ccc(C)c(C)c3)c2)cc1	0	0	0	0	0	0
CCc1cc2cccc(C)c2nc1SCC(=O)NNC(=O)c1ccco1	0	70	0	0	0	0
CCC(=O)OCCNc1cc(Sc2nc3ccccc3[nH]2)c2nonc2c1[N+](=O)[O-]	0	93.2	0	0	60.7	0
S=C(Nc1ccc(Cl)cc1)NC1CC2CCC(C1)N2Cc1ccccc1 (stereo not given)	0	0	21	0	0	0
Cc1csc(Nc2nc(N)c(C(=O)Nc3cc(Cl)ccc3F)o2)n1	0	0	0	0	0	0
Fc1ccc2nc(Nc3nc4c(F)cc(F)cc4s3)sc2c1	0	0	0	0	0	0
O=c1c(Cl)c(Cl)cnn1Cc1ccc(F)cc1	0	0	0	0	0	0
CC(OC(=O)c1ccccc1Nc1ccc(SC(F)F)cc1)C(N)=O (stereo not given)	0	0	0	0	46.5	0
C#CCOC(=O)CCCNc1ccc([N+](=O)[O-])cc1[N+](=O)[O-]	0	46.0	0	0	0	0
O=C(O)Cn1c(-c2ccccc2)cc2ccccc21	0	0	0	0	0	0
CC(C)(C)OC(=O)C[C@H]1C/C=C\C[C@@H](CC(=O)NCCO)C(=O)NC[C@@H](c2ccccc2)OC1=O	0	0	0	0	0	0
O=C(O)C1CCCCN1S(=O)(=O)c1cccc2nsnc12 (stereo not given)	0	0	0	0	0	0
Cc1ccc(Sc2ccc(S(=O)(=O)Nc3ccc(C(=O)O)cc3)cc2)cc1C	21	0	25	0	48	0
Cc1nnc2c3ccccc3c(-c3ccc(O)cc3)nn12	0	0	0	0	0	0
CCCNc1nc(Nc2ccc(C)c(Cl)c2)c2cnn(C)c2n1	0	0	0	0	0	0
O=C(NCCCN1CCOCC1)/C(=C/c1cccnc1)NC(=O)c1ccccc1	0	0	0	0	0	0
CCOc1ncccc1C(=O)Nc1cccc(-c2nc3cccnc3s2)c1	0	68.3	0	0	0	0
COc1ccc(-c2cc(C(F)F)n3ncc(C(=O)N4CCc5ccccc54)c3n2)cc1	0	0	0	0	0	0
O=[N+]([O-])c1ccc(C2=CSC3=NCCN23)cc1	0	46.9	0	0	0	0
CC1(C)C(=S)N(Cc2ccccc2)c2ccccc21	0	0	0	0	0	0
O=C(CSc1ccccn1)Nc1nonc1[N+](=O)[O-]	0	0	0	0	0	0
C/C(=N\NC(=O)c1ccc(-c2ccccc2)cc1)C1C(=O)c2ccccc2C1=O	0	0	0	0	0	0
CC1(C)C=Cc2c(ccc3c2OC[C@H](c2ccc(O)cc2O)C3)O1	0	0	0	52	79	0
CC1CCC2(CC1)NC(=O)N(CC(=O)c1ccc(CNC(=O)C(C)(C)C)s1)C2=O (stereo not given)	0	35	0	0	0	0
SMILES	V1R ag counter	OX1R antag-1	OXTR ag	OX1R antag-2	CHO parental Ca	OXTR potentiate
Cc1ccc(N=Nc2[nH]c3ccccc3c2O)cc1	22	0	32	0	0	0
O=C(CC1NCCNC1=O)Nc1ccc([N+](=O)[O-])cc1 (stereo not given)	0	0	0	0	0	0
CSc1nnc2c3cc(F)ccc3n(C)c2n1	0	0	0	0	0	0
NC(=O)c1c(NC(=O)c2ccc(F)cc2Cl)sc2c1CCC2	0	43.5	0	0	0	0
COc1cc(-c2noc(C)c2-c2ccc(N(C)C)nc2)cc(OC)c1OC	33.9	74.7	35.7	0	0	0
CCOc1ccc(S(=O)(=O)N2CCN(c3ccc(C)cc3C)CC2)cc1	0	0	0	0	27	0
